# Assay outcomes: PubChem BioAssay, Broad Institute
# Most compounds without a hit are left out; they make up all but 2.5% or so of the library.
# FGF22 binding = binders of recombinant human FGF22 by thermal shift. AID 651658. activity (Tm shift, normalised), % at 9.99 µM. 340,000 tested, 1.5% active. SYPRO orange fluorescence; percent of sucrose octasulfate shift, DMSO zero. Q9HCT0;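 active = mean Tm shift, scaled 0 neutral to 100 positive control, at about 1.3% or above, every replicate too, limit read from the data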
# E-selectin induc = E-selectin induction on HUVECs. P16581. HUVEC E-selectin immunofluorescence imaging; normalized: neutral wells 0, TNF-alpha wells 100. activation, % at 7.58 µM. 260,000 tested, 0.37% active. AID 686992;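 active = mean E-selectin-positive cell signal at least 10% of the positive control, reached in at least 60% of replicates, without over 20% cell loss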
# Target sequence (P16581 whole entry, looked up): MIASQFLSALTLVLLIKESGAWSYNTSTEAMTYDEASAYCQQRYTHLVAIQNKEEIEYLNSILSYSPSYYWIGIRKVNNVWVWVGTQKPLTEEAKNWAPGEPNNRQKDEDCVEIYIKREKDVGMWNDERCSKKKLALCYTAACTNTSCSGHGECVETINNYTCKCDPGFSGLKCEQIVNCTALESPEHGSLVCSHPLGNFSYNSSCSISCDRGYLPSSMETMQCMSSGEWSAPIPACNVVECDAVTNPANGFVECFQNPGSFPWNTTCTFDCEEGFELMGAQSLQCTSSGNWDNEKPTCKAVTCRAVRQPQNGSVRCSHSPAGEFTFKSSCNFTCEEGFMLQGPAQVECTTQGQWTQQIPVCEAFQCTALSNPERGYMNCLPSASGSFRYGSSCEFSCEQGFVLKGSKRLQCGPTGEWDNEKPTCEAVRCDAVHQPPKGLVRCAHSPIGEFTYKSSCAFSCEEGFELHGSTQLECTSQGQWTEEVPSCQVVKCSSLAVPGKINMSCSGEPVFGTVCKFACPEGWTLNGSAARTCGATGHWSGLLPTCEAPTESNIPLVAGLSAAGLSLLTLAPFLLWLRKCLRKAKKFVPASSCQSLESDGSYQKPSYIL
#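 assay system = HUVEC, human umbilical vein endothelial cells | input = 3,000 HUVEC seeded per well | medium = EGM-2 growth medium on 0.1% gelatin-coated wells | dosing = one compound dose added by pin transfer | signal = immunofluorescence imaging | read-out basis = % PE-positive cells | control set = TNF-alpha, DMSO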
# S100A4 MyoIIA = blocks human S100A4 binding to myosin IIA peptide; S100A4/TAMRA-MyoIIA peptide fluorescence polarization; inhibition, % at 10.7 µM; 360,000 tested, 0.14% active; AID 652163;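 active = mean inhibition of at least 70% across replicates, with every replicate also reaching that level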
#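 Material: S100A4 monomer protein | Medium: HEPES pH 7.2 with CaCl2, KCl, NaCl, DTT, Triton | Reagent: Labelled myosin peptide probe, 5 nM | Doses: One dose per compound | Times: 5 min incubation before reading | Benchmarks: Neutral control DMSO, positive control TFP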
# miR122 inh = miR-122 inhibition in Huh7 cells; Huh7 miR-122 Renilla luciferase sensor, 48 h; neutral wells = 0, positive control = 100; activation (reporter increase), % at 12.5 µM; 340,000 tested, 0.3% active; AID 602342;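 active = mean replicate activation score at least 90 and every replicate individually at or above 90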;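 note: higher luciferase means less miR-122 activity so hits act as miR-122 inhibitors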
# SIRT5 inh = sirtuin-5 (human) deacylase inhibition; Q9NXA8; Purified SirT5, succinyl-peptide AMC, trypsin-coupled fluorescence; inhibition, % at 15 µM; 330,000 tested, 1.1% active; in the data active = inhibition above about 15%
# * hit, by the source's call; / = not tested or not shown; [ ] = remark or other dose.
SMILES,FGF22 binding,E-selectin induc,S100A4 MyoIIA,miR122 inh,SIRT5 inh
O=C(c1ccco1)N1N=C(c2ccc(Br)cc2)CC1(O)C(F)(F)F (centres undefined),0,/,2,/,0
CCCC#Cc1cnc2c(c1)C(=O)N([C@H](C)CO)C[C@H](C)[C@H](CN(C)C(=O)c1ccc(F)cc1)O2,0,0,-3,45[16.7 µM],1
COCCNC(=O)C[C@@H]1CC[C@H]2[C@H](COc3ccc(NC(=O)Nc4cccc(F)c4)cc3C(=O)N2C)O1,0,0,2,-16[16.7 µM],23*
C/C(=N\NC(=O)c1ccc(F)cc1)c1cccc(NC(=O)c2cccc(F)c2)c1,0,1,2,/,0
C/C=C/c1ccc2c(c1)O[C@@H](CN(C)C(=O)Nc1ccc(C(F)(F)F)cc1)[C@H](C)CN([C@@H](C)CO)S2(=O)=O,0,0,-5,0[16.7 µM],9
Cc1ccc(OC(C)C(=O)Nc2ccc(C)c(S(=O)(=O)Nc3ccc(C)cc3C)c2)cc1 (centres undefined),/,/,/,196*,/
CN1c2ccc(-c3ccccc3)cc2[C@H]2[C@H](CCN2C(=O)CC2CC2)[C@H]1CO,/,0,13,7[16.7 µM],/
COc1ccc(S(=O)(=O)N2CC[C@@H]3[C@@H](CO)N(C)c4ccc(-c5ccc(F)cc5)cc4[C@@H]32)cc1,0,0,-5,196*[16.7 µM],5
CCOc1ccccc1Cn1c(=O)sc2ccccc21,43*,2,3,/,0
C#CC1(NC(=O)NC(C)C)CCCCC1,0,0,1,/,94*
COC(=O)c1ccc2c(=O)n(CC3CCCO3)c(SCC(=O)Nc3ccccc3Cl)nc2c1 (centres undefined),/,/,/,3,/
O=C(Cn1nnc(-c2ccccc2)n1)N1CCN(c2ccc(F)cc2)CC1,43*,/,-1,/,0
COc1cc(-c2ccc(Nc3ccccc3C(=O)O)c(OC)c2)ccc1Nc1ccccc1C(=O)O,0,0,-3,1,30*
C[C@H](CO)N1C[C@H](C)[C@H](CN(C)Cc2ccc(C(F)(F)F)cc2)Oc2c(NC(=O)c3nc4ccccc4s3)cccc2C1=O,0,-3,-9,48[16.7 µM],28*
Cc1ccc(S(=O)(=O)Nc2ccc3c(c2)C(=O)N([C@H](C)CO)C[C@@H](C)[C@H](CN(C)S(=O)(=O)c2cccs2)OCCCC[C@H](C)O3)cc1,0,0,-15,-4[16.7 µM],17*
CO[C@@H]1CN(C)C(=O)c2ccc(NS(=O)(=O)CC(F)(F)F)cc2OC[C@@H](C)N(C)C[C@H]1C,0,0,-6,/,/
Cc1c(NC(=O)c2ccccc2NC(=O)c2ccccc2)cccc1C(=O)O,0,/,3,-7,1
Cc1cc(C)cc(C(O)c2ncc(-c3ccccc3F)[nH]2)c1 (centres undefined),0,0,2,110*,-1
CCNC1(C#N)CCN(Cc2ccccc2)CC1,0,0,-1,-4,2
C[C@H]1CN([C@@H](C)CO)C(=O)Cc2cc(NC(=O)C3CC3)ccc2O[C@H]1CN(C)Cc1ccc(C(=O)Nc2ccccc2N)cc1,/,2,-10,52[16.7 µM],/
O=C1c2cccc([N+](=O)[O-])c2C(=O)N1c1cccnc1,0,/,8,/,20*
CS(=O)(=O)N1CC(=O)N2[C@@H](CO)[C@H](c3ccc(C#CCc4ccccc4)cc3)[C@@H]2C1,1,6,8,/,-3
CN(C(=O)c1ccccc1C(=O)OCC(=O)NCc1ccccc1)C1CCCCC1,0,0,0,/,-4
CCOC(=O)C1=CCN(S(=O)(=O)c2ccccc2Br)C1c1ccc(Cl)c(Cl)c1 (centres undefined),0,0,0,-3,25*
CC(C)CC#Cc1ccc2c(c1)O[C@@H](CN(C)Cc1ccccc1F)[C@H](C)CN([C@H](C)CO)S2(=O)=O,0,2,-1,1[16.7 µM],22*
SMILES,FGF22 binding,E-selectin induc,S100A4 MyoIIA,miR122 inh,SIRT5 inh
COc1ccc(S(=O)(=O)Nc2ccc3c(c2)C(=O)N([C@H](C)CO)C[C@H](C)[C@H](CN(C)C(=O)Nc2ccc(F)cc2)OCCCC[C@H](C)O3)cc1,-1,0,10,1[16.7 µM],17*
O=C(C[C@@H]1C=C[C@H](NC(=O)C2CCOCC2)[C@@H](CO)O1)NCc1ccccc1Cl,/,-2,8,/,8
COc1ccc2c3c(n(C)c2c1)[C@@H](CO)N(CC1CC1)CC31CCN(S(=O)(=O)c2cn(C)cn2)CC1,0,0,7,/,6
O=S(=O)(c1ccc(F)cc1)N1CCCCN2[C@@H](CO)[C@@H](c3ccc(C#CC4CCCC4)cc3)[C@@H]2C1,0,/,-5,-27[16.7 µM],23*
COc1ccccc1CN1[C@H](CO)[C@H]2c3ccccc3N(C(=O)c3ccncc3)C[C@H]21,0,1,6,5[16.7 µM],4
COc1ccccc1Cc1c(-c2ccc(Cl)cc2)nc2c(C)cc(Br)cn12,0,/,-11,19,0
C[C@@H]1CN([C@@H](C)CO)S(=O)(=O)c2ccc(C#Cc3ccncc3)cc2O[C@H]1CN(C)S(=O)(=O)c1ccc(F)cc1,0,/,-1,-7[16.7 µM],2
C[C@@H]1CN([C@@H](C)CO)C(=O)c2cc(NS(=O)(=O)c3ccccc3)ccc2O[C@@H]1CN(C)Cc1ccc(Oc2ccccc2)cc1,0,0,4,46[16.7 µM],20*
COC(=O)c1ccc(-c2noc(CN3CCCC(CNC(C)=O)C3)n2)cc1 (centres undefined),0,2,2,-7,35*
CCc1ccccc1NC(=O)CNC(=O)CNC(=O)c1cccs1,0,/,-6,0,53*
C[C@@H]1CN([C@H](C)CO)C(=O)c2cccc(NC(=O)c3cnccn3)c2O[C@@H]1CN(C)S(=O)(=O)c1ccccc1,/,0,/,-9[16.7 µM],/
CC(=O)c1ccc(NC(=O)COC(=O)C2CCN(S(=O)(=O)c3cccs3)CC2)cc1,0,/,-6,-5,-7
CO[C@@H]1CN(C)C(=O)c2cc(NC(=O)c3cccc(F)c3)ccc2OC[C@H](C)N(CC2CC2)C[C@@H]1C,0,0,-23,/,1
CC1CCN(S(=O)(=O)N2CCC(C(=O)NCCc3ccccc3)CC2)CC1,0,/,21,143*,1
CO[C@@H]1CN(C)C(=O)c2cc(NC(=O)CC(F)(F)F)ccc2OC[C@H](C)N(C(=O)c2ccccc2F)C[C@H]1C,/,0,/,/,/
CC(C)CCN1C(=O)c2cccc3c(N)ccc(c23)C1=O,0,26*,1,1,2
COc1ccc(C(=O)NCC(=O)OCc2ccccc2F)cc1,42,0,-8,-2,32*
Cc1noc(C)c1NC(=O)Nc1ccc2c(c1)C(=O)N([C@@H](C)CO)C[C@@H](C)[C@H](CN(C)C(=O)Nc1cccc3ccccc13)O2,0,0,5,2[16.7 µM],-6
Fc1cc(F)cc(NC(=S)NCCCN2CCOCC2)c1,43*,/,-3,3,0
C[C@H]1CN([C@@H](C)CO)C(=O)c2cccc(NC(=O)NC3CCCCC3)c2O[C@@H]1CN(C)Cc1ccc(C(F)(F)F)cc1,0,0,-6,121*[16.7 µM],4
